Results reported in ChEMBL document CHEMBL1208690, “A novel aryl-hydrazide from the marine lichen Lichina pygmaea: isolation, synthesis of derivatives, and cytotoxicity assays” (Bioorg Med Chem Lett, 2010).

What follows are compounds tested on A-375 (assay: Cytotoxicity activity against human A375 cells after 24 hrs by NRU assay). Details: A-375, 24 h.
Format: functional, cell-based
How it was run: (§1)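 Neutral red uptake assay. A375 cells were seeded at 12×10³ and B16 at 10×10³ cells/well, then incubated 24 h at 37 °C in humidified 5% CO₂. Cells were exposed to compound dilutions in RPMI for 24 or 48 h. Dye was extracted with ethanol/acetic acid/water (50:1:49) and A540 read. IC50 was taken graphically from concentration-effect curves.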

N[C@@H](CCC(=O)NNc1cccc(O)c1)C(=O)O and N[C@@H](CCC(=O)NNc1ccc(O)cc1)C(=O)O [XANTHODERMINE] cannot be ordered by IC50: greater than 50 µM for the first, greater than 50 µM for the second.

O=C(CC[C@H](NC(=O)OCc1ccccc1)C(=O)OCc1ccccc1)NNc1ccccc1OCc1ccccc1 and O=C(CC[C@H](NC(=O)OCc1ccccc1)C(=O)OCc1ccccc1)NNc1cccc(OCc2ccccc2)c1 are within 1.5-fold of each other in IC50: 29 µM for the first, 28 µM for the second.

O=C(CC[C@H](NC(=O)OCc1ccccc1)C(=O)OCc1ccccc1)NNc1ccc(OCc2ccccc2)cc1 and COC1=C(NC(CO)CO)C[C@@](O)(CO)CC1=O [MYCOSPORINE SERINOL] cannot be ordered by IC50: greater than 50 µM for the first, greater than 50 µM for the second.

For COc1cc([C@@H]2c3cc4c(cc3[C@@H](O[C@@H]3O[C@@H]5CO[C@@H](C)O[C@H]5[C@H](O)[C@H]3O)[C@H]3COC(=O)[C@H]23)OCO4)cc(OC)c1O [ETOPOSIDE], the IC50 was 19 µM.

These compounds were tested on A-375 (assay: Cytotoxicity activity against human A375 cells at 50 uM after 24 hrs by NRU assay). Details: A-375, 24 h.
Format: functional
How it was run: as §1

Compared with N[C@@H](CCC(=O)NNc1cccc(O)c1)C(=O)O, N[C@@H](CCC(=O)NNc1ccc(O)cc1)C(=O)O [XANTHODERMINE] is higher in inhibition at 50 µM: 8% for the first, 12% for the second.

Compared with O=C(CC[C@H](NC(=O)OCc1ccccc1)C(=O)OCc1ccccc1)NNc1ccccc1OCc1ccccc1, O=C(CC[C@H](NC(=O)OCc1ccccc1)C(=O)OCc1ccccc1)NNc1cccc(OCc2ccccc2)c1 is higher in inhibition at 50 µM: 77% for the first, 80% for the second.

Compared with O=C(CC[C@H](NC(=O)OCc1ccccc1)C(=O)OCc1ccccc1)NNc1ccc(OCc2ccccc2)cc1, COC1=C(NC(CO)CO)C[C@@](O)(CO)CC1=O [MYCOSPORINE SERINOL] is higher in inhibition at 50 µM: 4% for the first, 11% for the second.

For COc1cc([C@@H]2c3cc4c(cc3[C@@H](O[C@@H]3O[C@@H]5CO[C@@H](C)O[C@H]5[C@H](O)[C@H]3O)[C@H]3COC(=O)[C@H]23)OCO4)cc(OC)c1O [ETOPOSIDE], the inhibition at 50 µM was 100%.

What follows are compounds tested on A-375 (assay: Cytotoxicity activity against human A375 cells after 48 hrs by NRU assay). Details: A-375, 48 h.
Format: functional, cell-based
How it was run: as §1

N[C@@H](CCC(=O)NNc1cccc(O)c1)C(=O)O and N[C@@H](CCC(=O)NNc1ccc(O)cc1)C(=O)O [XANTHODERMINE] cannot be ordered by IC50: greater than 50 µM for the first, greater than 50 µM for the second.

O=C(CC[C@H](NC(=O)OCc1ccccc1)C(=O)OCc1ccccc1)NNc1ccccc1OCc1ccccc1 and O=C(CC[C@H](NC(=O)OCc1ccccc1)C(=O)OCc1ccccc1)NNc1cccc(OCc2ccccc2)c1 are within 1.5-fold of each other in IC50: 30 µM for the first, 29 µM for the second.

O=C(CC[C@H](NC(=O)OCc1ccccc1)C(=O)OCc1ccccc1)NNc1ccc(OCc2ccccc2)cc1 and COC1=C(NC(CO)CO)C[C@@](O)(CO)CC1=O [MYCOSPORINE SERINOL] cannot be ordered by IC50: greater than 50 µM for the first, greater than 50 µM for the second.

For COc1cc([C@@H]2c3cc4c(cc3[C@@H](O[C@@H]3O[C@@H]5CO[C@@H](C)O[C@H]5[C@H](O)[C@H]3O)[C@H]3COC(=O)[C@H]23)OCO4)cc(OC)c1O [ETOPOSIDE], the IC50 was 12 µM.

What follows are compounds tested on A-375 (assay: Cytotoxicity activity against human A375 cells at 50 uM after 48 hrs by NRU assay). Details: A-375, 48 h.
Format: functional
How it was run: as §1

First: N[C@@H](CCC(=O)NNc1cccc(O)c1)C(=O)O
Second: N[C@@H](CCC(=O)NNc1ccc(O)cc1)C(=O)O [XANTHODERMINE]
The inhibition at 50 µM of the first is lower: 14% for the first, 31% for the second.

Compared with O=C(CC[C@H](NC(=O)OCc1ccccc1)C(=O)OCc1ccccc1)NNc1ccccc1OCc1ccccc1, O=C(CC[C@H](NC(=O)OCc1ccccc1)C(=O)OCc1ccccc1)NNc1cccc(OCc2ccccc2)c1 is higher in inhibition at 50 µM: 69% for the first, 73% for the second.

First: O=C(CC[C@H](NC(=O)OCc1ccccc1)C(=O)OCc1ccccc1)NNc1ccc(OCc2ccccc2)cc1
Second: COC1=C(NC(CO)CO)C[C@@](O)(CO)CC1=O [MYCOSPORINE SERINOL]
The inhibition at 50 µM of the first is lower: 19% for the first, 20% for the second.

COc1cc([C@@H]2c3cc4c(cc3[C@@H](O[C@@H]3O[C@@H]5CO[C@@H](C)O[C@H]5[C@H](O)[C@H]3O)[C@H]3COC(=O)[C@H]23)OCO4)cc(OC)c1O [ETOPOSIDE] showed an inhibition at 50 µM of 100%.

These compounds were tested on B16 (assay: Cytotoxicity activity against mouse B16 cells after 24 hrs by NRU assay). Details: B16, 24 h.
Format: functional, cell-based
How it was run: as §1

First: N[C@@H](CCC(=O)NNc1cccc(O)c1)C(=O)O
Second: N[C@@H](CCC(=O)NNc1ccc(O)cc1)C(=O)O [XANTHODERMINE]
The IC50 of the first is 7.5-fold higher: 12 µM for the first, 1.6 µM for the second. The second is the more potent here.

First: O=C(CC[C@H](NC(=O)OCc1ccccc1)C(=O)OCc1ccccc1)NNc1ccccc1OCc1ccccc1
Second: O=C(CC[C@H](NC(=O)OCc1ccccc1)C(=O)OCc1ccccc1)NNc1cccc(OCc2ccccc2)c1
The IC50 of the first is 2.6-fold higher: 21 µM for the first, 8 µM for the second.

Compared with O=C(CC[C@H](NC(=O)OCc1ccccc1)C(=O)OCc1ccccc1)NNc1ccc(OCc2ccccc2)cc1, COC1=C(NC(CO)CO)C[C@@](O)(CO)CC1=O [MYCOSPORINE SERINOL] is higher in IC50: 5 µM for the first, greater than 50 µM for the second. The first is the more potent here.

In the case of COc1cc([C@@H]2c3cc4c(cc3[C@@H](O[C@@H]3O[C@@H]5CO[C@@H](C)O[C@H]5[C@H](O)[C@H]3O)[C@H]3COC(=O)[C@H]23)OCO4)cc(OC)c1O [ETOPOSIDE], the IC50 is reported as 9 µM.

The compounds below were run on B16 (assay: Cytotoxicity activity against mouse B16 cells at 50 uM after 24 hrs by NRU assay). Details: B16, 24 h.
Format: functional
How it was run: as §1

N[C@@H](CCC(=O)NNc1cccc(O)c1)C(=O)O and N[C@@H](CCC(=O)NNc1ccc(O)cc1)C(=O)O [XANTHODERMINE] are the same in inhibition at 50 µM: 100% for the first, 100% for the second.

First: O=C(CC[C@H](NC(=O)OCc1ccccc1)C(=O)OCc1ccccc1)NNc1ccccc1OCc1ccccc1
Second: O=C(CC[C@H](NC(=O)OCc1ccccc1)C(=O)OCc1ccccc1)NNc1cccc(OCc2ccccc2)c1
The inhibition at 50 µM of the first is lower: 96% for the first, 100% for the second.

Compared with O=C(CC[C@H](NC(=O)OCc1ccccc1)C(=O)OCc1ccccc1)NNc1ccc(OCc2ccccc2)cc1, COC1=C(NC(CO)CO)C[C@@](O)(CO)CC1=O [MYCOSPORINE SERINOL] is lower in inhibition at 50 µM: 100% for the first, 34% for the second.

Compound COc1cc([C@@H]2c3cc4c(cc3[C@@H](O[C@@H]3O[C@@H]5CO[C@@H](C)O[C@H]5[C@H](O)[C@H]3O)[C@H]3COC(=O)[C@H]23)OCO4)cc(OC)c1O [ETOPOSIDE] has an inhibition at 50 µM of 100%.

These compounds were tested on B16 (assay: Cytotoxicity activity against mouse B16 cells after 48 hrs by NRU assay). Details: B16, 48 h.
Format: functional, cell-based
How it was run: as §1

Compared with N[C@@H](CCC(=O)NNc1cccc(O)c1)C(=O)O, N[C@@H](CCC(=O)NNc1ccc(O)cc1)C(=O)O [XANTHODERMINE] is 17-fold lower in IC50: 12 µM for the first, 0.7 µM for the second. The second is the more potent here.

O=C(CC[C@H](NC(=O)OCc1ccccc1)C(=O)OCc1ccccc1)NNc1ccccc1OCc1ccccc1 and O=C(CC[C@H](NC(=O)OCc1ccccc1)C(=O)OCc1ccccc1)NNc1cccc(OCc2ccccc2)c1 are within 1.5-fold of each other in IC50: 15 µM for the first, 14.5 µM for the second.

First: O=C(CC[C@H](NC(=O)OCc1ccccc1)C(=O)OCc1ccccc1)NNc1ccc(OCc2ccccc2)cc1
Second: COC1=C(NC(CO)CO)C[C@@](O)(CO)CC1=O [MYCOSPORINE SERINOL]
The IC50 of the first is 45-fold lower: 0.6 µM for the first, 27 µM for the second. The first is the more potent here.

COc1cc([C@@H]2c3cc4c(cc3[C@@H](O[C@@H]3O[C@@H]5CO[C@@H](C)O[C@H]5[C@H](O)[C@H]3O)[C@H]3COC(=O)[C@H]23)OCO4)cc(OC)c1O [ETOPOSIDE] was tested, and the IC50 was 0.13 µM.

These compounds were tested on B16 (assay: Cytotoxicity activity against mouse B16 cells at 50 uM after 48 hrs by NRU assay). Details: B16, 48 h.
Format: functional
How it was run: as §1

N[C@@H](CCC(=O)NNc1cccc(O)c1)C(=O)O and N[C@@H](CCC(=O)NNc1ccc(O)cc1)C(=O)O [XANTHODERMINE] are the same in inhibition at 50 µM: 100% for the first, 100% for the second.

O=C(CC[C@H](NC(=O)OCc1ccccc1)C(=O)OCc1ccccc1)NNc1ccccc1OCc1ccccc1 and O=C(CC[C@H](NC(=O)OCc1ccccc1)C(=O)OCc1ccccc1)NNc1cccc(OCc2ccccc2)c1 are the same in inhibition at 50 µM: 100% for the first, 100% for the second.

Compared with O=C(CC[C@H](NC(=O)OCc1ccccc1)C(=O)OCc1ccccc1)NNc1ccc(OCc2ccccc2)cc1, COC1=C(NC(CO)CO)C[C@@](O)(CO)CC1=O [MYCOSPORINE SERINOL] is lower in inhibition at 50 µM: 100% for the first, 85% for the second.

Work on COc1cc([C@@H]2c3cc4c(cc3[C@@H](O[C@@H]3O[C@@H]5CO[C@@H](C)O[C@H]5[C@H](O)[C@H]3O)[C@H]3COC(=O)[C@H]23)OCO4)cc(OC)c1O [ETOPOSIDE] yielded an inhibition at 50 µM of 100%.
